CaV13 ICDI inh: Disruptors of the CACNA1D IQ motif to Ca2+-dependent inactivation inhibitor domain association, primary screening, Förster resonance energy transfer in intact living …. HEK cells, CFP/YFP FRET ICDI-IQ, plate reader, 10 min; percent FRET-ratio fall versus neutral wells. inhibition, % at 12.3 µM. actives 0.098% (n = 340,000). AID 743397;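 active means mean replicate inhibition of at least 30% and at least 1% of replicates passing that level; inconclusive means only one of the two criteria is met; inactive means neither criterion is met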
GC-A act: GC-A (human) enzyme activation | P16066 | HEK293 GC-A cells, cGMP TR-FRET, EC30 ANP; 0% at EC30 ANP, 100% saturating ANP | activation, % at 10 µM | actives 0.14% (n = 370,000); in the data active means activation above about 40%
GC-B act: GC-B (human) receptor activation; HEK293-GC-B cells, CNP EC30, cGMP TR-FRET; 0% at EC30 CNP, 100% saturating CNP; activation, % at 10 µM; actives 0.11% (n = 370,000);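 active means activation at 10 µM reaching about 35% in either raw or pattern-adjusted values, limit read from the data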
Target sequence (P20594 whole entry, looked up): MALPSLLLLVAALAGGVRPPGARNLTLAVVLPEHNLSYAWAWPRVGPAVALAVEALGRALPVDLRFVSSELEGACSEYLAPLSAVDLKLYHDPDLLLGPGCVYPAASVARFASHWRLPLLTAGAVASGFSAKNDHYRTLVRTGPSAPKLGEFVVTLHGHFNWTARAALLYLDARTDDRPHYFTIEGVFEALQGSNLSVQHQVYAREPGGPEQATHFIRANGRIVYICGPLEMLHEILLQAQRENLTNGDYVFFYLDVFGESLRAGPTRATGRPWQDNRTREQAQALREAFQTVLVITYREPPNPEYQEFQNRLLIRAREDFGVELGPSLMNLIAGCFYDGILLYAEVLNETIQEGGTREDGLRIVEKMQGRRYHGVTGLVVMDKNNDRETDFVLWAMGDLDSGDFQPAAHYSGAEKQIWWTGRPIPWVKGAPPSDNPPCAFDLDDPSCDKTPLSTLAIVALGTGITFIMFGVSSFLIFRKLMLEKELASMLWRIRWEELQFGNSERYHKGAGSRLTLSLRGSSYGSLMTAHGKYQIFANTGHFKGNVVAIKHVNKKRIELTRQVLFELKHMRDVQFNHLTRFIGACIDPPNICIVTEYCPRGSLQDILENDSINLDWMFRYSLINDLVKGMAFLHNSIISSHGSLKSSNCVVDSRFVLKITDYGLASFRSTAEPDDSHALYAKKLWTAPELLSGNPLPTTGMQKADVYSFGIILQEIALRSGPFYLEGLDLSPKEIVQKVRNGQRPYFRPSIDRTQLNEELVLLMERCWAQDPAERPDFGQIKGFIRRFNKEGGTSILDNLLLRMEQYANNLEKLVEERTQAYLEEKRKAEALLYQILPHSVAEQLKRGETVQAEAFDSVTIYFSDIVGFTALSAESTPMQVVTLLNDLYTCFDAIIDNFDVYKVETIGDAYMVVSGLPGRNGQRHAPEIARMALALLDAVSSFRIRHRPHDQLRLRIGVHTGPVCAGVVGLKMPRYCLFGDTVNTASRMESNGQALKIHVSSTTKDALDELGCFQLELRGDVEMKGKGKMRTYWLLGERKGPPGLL
Xi reactivation: reactivates the inactive X chromosome in mouse fibroblasts; XiGFP mouse fibroblasts, % GFP-positive cells imaging, 3 d; cells co-treated with 5-aza-dC sensitizer; scaled so ellipticine positive control = 100%; activation, % at 7.58 µM; actives 0.055% (n = 360,000); AID 743238;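 active means mean normalized replicate activation at least 10% and every replicate at or above 10%; inconclusive means only one of the two criteria met; inactive means mean below 10% and not all replicates reach 10%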
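Material: SV40-immortalized XiGFP fibroblast cells, line 68-5-11 | Buffer or medium: DMEM containing 5-aza-dC | Dosing: One concentration, pinned | Times: 3 d treatment, 15 min room-temperature fixation | Controls: Ellipticine 6 µM positive control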
Glyco luc inh: N-linked glycosylation inhibition; D54 ERlucT glycosylation luciferase reporter, 24 h; percent of 100 nM tunicamycin response; reporter increase, % at 12.5 µM; actives 0.23% (n = 360,000); AID 588692;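 active means mean luciferase reporter signal, scaled so untreated is 0 and the glycosylation-blocking control 100, at or above a set limit in every replicate; inconclusive means mean reaches the limit but not every replicate does; inactive means mean below the limit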;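 further: luciferase carries N-glycosylation sites so blocking glycosylation raises the light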
Vif inh: blocks HIV Vif function. actives 0.35% (n = 340,000). HEK293T cells, Vif self-association by quenched fluorescence, imaging, 24 h. AID 602346. inhibition, % at 7.49 µM; in the data active means inhibition above about 50%, passing the limit was not always enough; inconclusive means no clear call, values can overlap the other calls; inactive means below about 31%
A number is an active result; n = inactive; u = inconclusive; x = no result shown; + = active, no number. A selection: hits, their analogues and other compounds. The true share with any hit is near 0.7%.

SMILES	CaV13 ICDI inh	GC-A act	GC-B act	Xi reactivation	Glyco luc inh	Vif inh
Nc1ccc(C#Cc2ccc3c(=O)c4ccccc4oc3c2)cc1	106	n	n	n	n	n
Cc1ccc(N(Cc2ccc(C(=O)NN=C3CCN(C)CC3)cc2)S(C)(=O)=O)cc1C	n	n	n	n	n	64.1
CC(=O)OCCN1C(=O)c2ccc(-c3nc4ccccc4c(=O)o3)cc2C1=O	n	47	n	n	n	n
O=C(CC1CC1)N1CC(=O)N2[C@@H](CO)[C@@H](c3ccc(-c4ccccc4)cc3)[C@@H]2C1	x	x	x	n	x	x
COc1ccc(-c2cnc3c(NC(C)=O)cc(-c4cc(F)ccc4OC)cn23)cc1OC	n	n	n	n	n	x
C[C@@H]1CN([C@@H](C)CO)C(=O)c2cc(NC(=O)CCC(F)(F)F)ccc2O[C@@H](C)CCCCO[C@@H]1CN(C)Cc1ccc(C(=O)O)cc1	x	x	x	n	x	x
C[C@H](CO)N1C[C@H](C)[C@H](CN(C)C(=O)c2ccccc2F)Oc2ncc(-c3ccc(F)cc3)cc2C1=O	x	x	x	n	x	x
O=C(c1cccnc1)N1CC2(C1)[C@@H](c1ccccc1)[C@@H](CO)N2C(=O)c1cccnc1	x	x	x	n	x	x
CCCNC(=O)N1CC2(CCN(Cc3ccc(F)cc3)CC2)c2c([nH]c3cc(OC)ccc23)[C@H]1CO	x	x	x	n	x	x
O=C(NCc1cc(C(F)(F)F)ccc1Cl)c1cccc2c1C(=O)c1ccc(Cl)cc1S2(=O)=O	36	n	n	n	x	x
COc1ccc(/C=C2\COc3ccccc3C2=O)cc1OC	n	n	n	n	36	n
Cn1cnc([N+](=O)[O-])c1Sc1ncnc2nc[nH]c12	n	n	n	n	129.6	n
CO[C@@H]1CN(C)C(=O)c2cc(NS(C)(=O)=O)ccc2OC[C@@H](C)N(CCC(F)(F)F)C[C@@H]1C	x	x	x	n	x	x
COc1ccc(CCNC(=O)c2cc(-c3ccco3)on2)cc1OC	n	n	n	n	63.3	n
CC(C)n1cc(/C=C(\C#N)S(=O)(=O)c2ccccc2)c2ccccc21	n	n	51.0	x	n	n
COc1ccc(-c2cc(N)n(S(=O)(=O)c3c(F)c(F)c(F)c(F)c3F)n2)cc1OC	n	n	n	x	n	59
CCCC#Cc1ccc2c(c1)O[C@H](CN(C)C(=O)NC(C)C)[C@H](C)CN([C@@H](C)CO)S2(=O)=O	x	x	x	n	x	x
O=C(NC1CCCC1)c1cccc2c1C(=O)c1ccc(/C=C/c3ccccc3)cc1S2(=O)=O	n	n	n	14	n	n
C[C@H]1CN([C@@H](C)CO)C(=O)c2cc(NC(=O)CCC(F)(F)F)ccc2O[C@@H]1CN(C)S(=O)(=O)c1ccc(Cl)cc1	x	x	x	n	x	x
CCC(NC(=O)N(Cc1ccccc1)Cc1ccc2c(c1)OCO2)(C(F)(F)F)C(F)(F)F	n	n	n	x	n	n
CC(C)(C)c1cc(C(=O)N/N=C/c2ccco2)n[nH]1	n	n	n	x	n	62
CCN(CC)c1ccc2cc(C(N)=O)c(=N)oc2c1	n	n	n	n	n	n
Cc1csc(NC(=O)c2ccc(COc3cccc(Cl)c3)o2)n1	x	n	41	x	x	x
O=C(/C=C\Nc1ccc2c(c1)OCO2)c1ccc(Cl)s1	n	n	n	n	n	n
CCOC(=O)c1ccc(-c2ccc(/C=N/NC(=O)CN(c3cccc(C)c3)S(C)(=O)=O)o2)cc1	n	n	n	n	28.2	n
SMILES	CaV13 ICDI inh	GC-A act	GC-B act	Xi reactivation	Glyco luc inh	Vif inh
COC(=O)c1ccc(-n2c(C)cc(C(=O)CCl)c2C)cc1	n	n	n	n	n	n
COc1ccc(CN2CCCC(C(=O)N3CCCC3)C2)c(OC)c1 (stereo not drawn)	n	n	n	n	n	n
CC(C)CC#Cc1ccc2c(c1)O[C@@H](CN(C)Cc1ccncc1)[C@H](C)CN([C@H](C)CO)S2(=O)=O	x	x	x	n	x	x
Cn1c(=O)[nH]c(=O)c2c1nc(NC1CCCCC1)n2Cc1ccccc1	x	52	39	x	n	n
Cc1ccc(S(=O)(=O)N[C@@H](Cc2ccccc2)C(=O)N2CCC(C(=O)N[C@@H](CCC(N)=O)C(=O)O)CC2)cc1	n	n	n	n	n	59
O=C(N/N=C/c1cccs1)c1cc(-c2ccncc2)nc2ccccc12	n	n	n	n	n	117
COc1ccc2c3c(n(C)c2c1)[C@H](CO)N(C(=O)Cc1ccccn1)CC31CCN(Cc2ccccn2)CC1	x	x	x	n	x	x
COc1cccc(NC(=O)COC(=O)c2c(NC(C)=O)sc(C)c2C)c1	n	n	n	n	n	n
COc1ccc([N+](=O)[O-])cc1NC(=O)c1ccc(CN(c2ccc(C)c(C)c2)S(C)(=O)=O)cc1	n	n	n	n	n	n
CC1(C)CC2(C)OC2C2(C1)N=NC(=Nc1ccccc1)O2 (stereo not drawn)	x	x	x	x	45.2	n
Cc1cccc2cc(COC(=O)c3ccco3)c(=O)[nH]c12	n	n	n	x	n	64
COc1ccc(Cn2c(=N)c(C(=O)NC3CCCCC3)cc3c(=O)n4ccccc4nc32)cc1	n	n	n	n	n	n
Cc1ccc(NC(=O)CC2SC(=NCC3CCCO3)NC2=O)cc1Cl (stereo not drawn)	n	n	n	n	n	86.6
COc1cccc(C(=O)Nc2ccc3c(c2)OC[C@@H](C)N(C(C)=O)C[C@H](C)[C@H](OC)CN(C)C3=O)c1	x	x	x	n	x	x
O=C(Cc1ccccn1)NCC[C@H]1CC[C@@H](NC(=O)c2ccccc2F)[C@H](CO)O1	x	x	x	n	x	x
CCCN1[C@@H]2Cn3c(ccc(-c4ccccc4F)c3=O)[C@H]1[C@@H](C(=O)NCc1ccccn1)[C@@H]2CO	x	x	x	n	x	x
COc1ccc(COc2ccccc2C(=O)NCc2ccccc2)cc1F	n	n	n	23.3	n	n
Cc1c(C(=O)NCc2cccc([N+](=O)[O-])c2)sc(=O)n1Cc1cccc(F)c1	63	n	n	n	n	n
CCOc1ccc(OCc2cccc(C(=O)N3CCCC3)c2)cc1	n	n	n	x	n	52.7
CCN1CCCC1CNS(=O)(=O)c1cccc(C(F)(F)F)c1 (stereo not drawn)	x	n	n	n	n	n
COc1ccc(CNC(=O)c2sc(=O)n(Cc3ccc(C)cc3)c2C)cc1OC	55	n	n	n	n	n
O=C(/C=C/c1ccccc1)c1ccc2c3c(cccc13)CC2	n	n	n	n	47	x
CC[n+]1c(/C=C/C=C/N(C(C)=O)c2ccccc2)sc2ccccc21	x	n	n	x	n	162
Cc1ccc(S(=O)(=O)c2nnn3c2nc(N2CCCCC2)c2ccccc23)cc1	n	n	n	n	n	n
C[C@@H]1CN([C@H](C)CO)C(=O)c2cc(NC(=O)NC3CCCCC3)ccc2O[C@@H](C)CCCCO[C@@H]1CN(C)Cc1ccc(C(F)(F)F)cc1	x	x	x	n	x	x
C[C@H](CO)N1C[C@H](C)[C@H](CN(C)Cc2cncnc2)Oc2cc(-c3cccnc3)ccc2S1(=O)=O	x	x	x	n	x	x
COc1cc(/C=C/C(=O)c2ccc([N+](=O)[O-])o2)ccc1O	n	n	n	20.5	n	n
COc1ccc(-c2nn(-c3ccccc3)cc2/C=N/NC(=O)c2ccc(Br)o2)cc1	n	n	n	x	n	n

Assay outcomes deposited in PubChem BioAssay by several laboratories.
